The text below walks through data of ChEMBL document CHEMBL1221324, “Synthesis and characterization of mitoQ and idebenone analogues as mediators of oxygen consumption in mitochondria” (2010).

Active and inactive are the calls of the source. The calls are words filed in the database; no cut-off is given here.

The subject of one assay is C2C12. The experiment in a line: Inhibition of rotenone-induced blockade of mitochondrial complex 1 in mouse C2C12 cells assessed as increase of oxygen consumption at 10 uM after 2 hrs by fluorescence assay in presence of FCCP. It counts as cell-based. A digest of the protocol: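 C2C12 cells grown in DMEM with 10% FBS and 2 mM glutamine were trypsinized, resuspended in phenol red-free medium and pretreated with 25 nM rotenone. They were plated at 200,000 cells/well on an oxygen biosensor plate and given 10 μM compound with 5 μM FCCP. Fluorescence (ex 485/em 620 nm) was followed for 2 h. Rate is M/T, slope at 50% maximum over time to 50% maximum, in triplicate.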

In assay [1] the test system is CCRF-CEM. Put plainly: Cytoprotective activity against diethyl maleate-induced cell death in human CEM cells assessed as cell viability at 2.5 uM treated 18 hrs before diethyl maleate challenge measured after 4 hrs by trypan blue assay. Format: functional. As to conditions: read-out: Activity. A digest of the protocol:
(§1)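 CEM leukemia cells grown in RPMI 1640 with 10% FBS and 1% penicillin-streptomycin; 5 × 10⁵ cells/well pretreated with compound for 18 h, then exposed to 5 mM diethyl maleate at 37 °C, 5% CO2 for 4 h. Viability by 0.4% trypan blue exclusion, as percent of control cells given neither DEM nor compound; mean ± SD, n=3.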

Assay [2] concerns CCRF-CEM. The experiment in a line: Cytoprotective activity against diethyl maleate-induced cell death in human CEM cells assessed as cell viability at 0.5 uM treated 18 hrs before diethyl maleate challenge measured after 4 hrs by trypan blue assay. Format: functional. As to conditions: read-out: Activity. The method, boiled down: as §1
The test system of assay [3] is CCRF-CEM. Put plainly: Cytoprotective activity against diethyl maleate-induced cell death in human CEM cells assessed as cell viability at 0.1 uM treated 18 hrs before diethyl maleate challenge measured after 4 hrs by trypan blue assay. It counts as functional. Conditions: read-out: Activity. The method, boiled down:
as §1

Turning to `COC1=C(OC)C(=O)C(CCCCCCCCCCCCCCC[P+](c2ccccc2)(c2ccccc2)c2ccccc2)=C(C)C1=O`, the “Rescue of oxygen consumption (active/not active)” value (from here on “Rescue … (active/not active)”) in the assay with C2C12 is “inactive”.
On to `COC1=C(C)C(=O)C(C)=C(CCCCCCCCCCO)C1=O`, for which, in the assay with CCRF-CEM [1], the viability at 2.5 µM turned out to be 77.1%. For the same compound, the viability at 0.5 µM in the assay with CCRF-CEM [2] was determined as 21.2%. The viability at 0.1 µM in the assay with CCRF-CEM [3] is 8.27%.
Take `COC1=C(C)C(=O)C(CCCCCCCCCCO)=C(C)C1=O`: in the assay on CCRF-CEM [1], the viability at 2.5 µM worked out at 82.3%. The viability at 0.5 µM in the assay on CCRF-CEM [2] was determined as 74.7%. The viability at 0.1 µM with CCRF-CEM [3] is 22.9%.
`COC1=C(OC)C(=O)C(CCCCCCCCCC[P+](c2ccccc2)(c2ccccc2)c2ccccc2)=C(C)C1=O`: the “Rescue … (active/not active)” value in the assay with C2C12 is “inactive”.
Still for that read-out and setting: the same measure for `COC1=C(OC)C(=O)C(CCCCC[P+](c2ccccc2)(c2ccccc2)c2ccccc2)=C(C)C1=O`: “inactive”.
For the compound `COC1=C(OC)C(=O)C(CCC[P+](c2ccccc2)(c2ccccc2)c2ccccc2)=C(C)C1=O`, in the assay on C2C12, the “Rescue … (active/not active)” value was “Active”.
For the compound `CC1=C(C)C(=O)C(CCCCCCCCCCO)=C(C)C1=O`, the viability at 2.5 µM in the assay on CCRF-CEM [1] worked out at 96.3%. Moreover, the viability at 0.5 µM with CCRF-CEM [2] amounted to 77.3%. The viability at 0.1 µM in the assay with CCRF-CEM [3] was 34.8%.
As to `COC1=C(OC)C(=O)C(CCCCCCCCCCO)=C(C)C1=O` [IDEBENONE], the viability at 2.5 µM in the assay on CCRF-CEM [1] turned out to be 86.2%. The viability at 0.5 µM in the assay on CCRF-CEM [2] amounted to 35.8%. Also, the viability at 0.1 µM in the assay on CCRF-CEM [3] is 24.6%.
